Data: ChEMBL document CHEMBL2396525, “Synthesis and anti-HCMV activity of 1-[ω-(phenoxy)alkyl]uracil derivatives and analogues thereof” (Bioorg Med Chem, 2013)
pEC50: −log10 of the molar value. Activity calls are given as the source filed them. The rule behind the calls is not given here.

How the values were obtained:
[1] = tested on: Human immunodeficiency virus 2; assay: Antiviral activity against HIV2 ROD infected in human CEM cells assessed as inhibition of virus-induced giant cell formation after 4 to 5 days; format: functional, organism-based; conditions: ISOLATE ROD, CCRF-CEM
In short: (§1)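 CEM cells at about 3 × 10^5 cells/mL were infected with 100 CCID50 of HIV per mL, with compound dilutions present. They were incubated 4–5 days at 37 °C in humidified CO2, and syncytia were scored microscopically. EC50 is the concentration that inhibits giant cell formation by 50%.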

[2] = tested on: Human immunodeficiency virus 1; assay: Antiviral activity against HIV1 3B infected in human CEM cells assessed as inhibition of virus-induced giant cell formation after 4 to 5 days; format: functional, organism-based; conditions: CCRF-CEM; in short: as §1
Feline coronavirus = assay: Antiviral activity against Feline coronavirus; format: functional, organism-based
Sindbis virus = assay: Antiviral activity against Sindbis virus; format: functional, organism-based
In short: (§2)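 Confluent HEL, Vero, HeLa or MDCK cell cultures were inoculated with 100 CCID50 of virus alongside varying compound concentrations. Cytopathicity was scored when it reached completion in untreated virus controls. EC50 is the concentration that reduces virus-induced cytopathogenicity by 50%.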

Punta Toro virus = assay: Antiviral activity against Punta Toro virus; format: functional, organism-based; in short: as §2
Influenza B virus = assay: Antiviral activity against Influenza B virus; format: functional, organism-based
In short: (§3)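 The assay was a cell-based cytopathicity inhibition test on confluent monolayers with serial compound dilutions. EC50 was the concentration that reduced virus-induced cytopathicity by 50%.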

[3] = tested on: Mammalian orthoreovirus 1; assay: Antiviral activity against Reovirus-1; format: functional, organism-based; in short: as §2
Influenza A virus [4] = assay: Antiviral activity against Influenza virus A virus H3N2; format: functional, organism-based; in short: as §3
Human respirovirus 3 = assay: Antiviral activity against Parainfluenza virus 3; format: functional, organism-based; in short: as §2
Influenza A virus [5] = assay: Antiviral activity against Influenza virus A virus H1N1; format: functional, organism-based; in short: as §3
Coxsackievirus B4 = assay: Antiviral activity against Coxsackie B4 virus; format: functional, organism-based; in short: as §2
[6] = tested on: Vesicular stomatitis virus; assay: Antiviral activity against Vesicular stomatitis virus; format: functional, organism-based
[7] = tested on: Respiratory syncytial virus; assay: Antiviral activity against Respiratory syncytial virus Long; format: functional, organism-based; in short: as §2
Vaccinia virus = assay: Antiviral activity against Vaccinia virus Lederle; format: functional, organism-based; conditions: Orthopoxvirus vaccinia
Human alphaherpesvirus 3 [8] = assay: Antiviral activity against Varicella-zoster virus YS; format: functional, organism-based
In short: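 VZV was assayed by plaque formation. Confluent cell cultures received 10 or 100 PFU with varying compound concentrations, and plaques were recorded once complete in untreated infected controls. EC50 is the concentration that reduces plaque formation by 50%.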

Human alphaherpesvirus 3 [9] = assay: Antiviral activity against Varicella-zoster virus OKA; format: functional; conditions: strain Oka vaccine
In short: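 Confluent cell monolayers were infected with 10 or 100 PFU of VZV in the presence of serial compound dilutions. Plaque formation was recorded once untreated infected controls reached completion. EC50 was the concentration that reduced plaque formation by 50%.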

Human alphaherpesvirus 2 [10] = assay: Antiviral activity against Herpes simplex virus type 2 Lyons; format: functional, organism-based; in short: as §2
Human alphaherpesvirus 2 [11] = assay: Antiviral activity against Herpes simplex virus type 2 G; format: functional, organism-based; conditions: strain G; in short: as §2
Human alphaherpesvirus 1 [12] = assay: Antiviral activity against thymidine kinase deficient acyclovir-resistant Herpes simplex virus type 1 KOS; format: functional, organism-based
Human alphaherpesvirus 1 [13] = assay: Antiviral activity against Herpes simplex virus type 1 KOS; format: functional, organism-based; in short: as §2
HEL = assay: Cytotoxicity against HEL; format: cell-based; conditions: human
Human betaherpesvirus 5 [14] = assay: Antiviral actiivty against Human herpesvirus 5 Davis infected in HEL assessed as reduction of virus-induced plaque formation; format: functional, organism-based; conditions: Human betaherpesvirus 5, Davis
In short: (§4)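 HCMV strains AD-169 and Davis were tested on confluent human embryonic lung fibroblast monolayers infected with 100 PFU in the presence of serial compound concentrations. Plaques were counted once formation was complete in untreated infected controls. EC50 is the concentration that cuts plaque formation by 50%.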

Human betaherpesvirus 5 [15] = assay: Antiviral actiivty against Human herpesvirus 5 AD169 infected in HEL assessed as reduction of virus-induced plaque formation; format: functional, organism-based; conditions: Human betaherpesvirus 5, AD169; in short: as §4
[16] = Cytotoxicity against HEL assessed as minimum cytotoxic concentration required to cause microscopically detectable alteration in cell morphology; format: cell-based; conditions: human, HEL cells

| SMILES | Activity [1] | Activity [2] | Activity (Feline coronavirus) | Activity (Sindbis virus) | Activity (Punta Toro virus) | Activity (Influenza B virus) | Activity [3] | Activity (Influenza A virus [4]) | Activity (Human respirovirus 3) | Activity (Influenza A virus [5]) | Activity (Coxsackievirus B4) | Activity [6] | Activity [7] | Activity (Vaccinia virus) | Activity (Human alphaherpesvirus 3 [8]) | Activity (Human alphaherpesvirus 3 [9]) | Activity (Human alphaherpesvirus 2 [10]) | Activity (Human alphaherpesvirus 2 [11]) | Activity (Human alphaherpesvirus 1 [12]) | Activity (Human alphaherpesvirus 1 [13]) | also measured |
| --- | --- | --- | --- | --- | --- | --- | --- | --- | --- | --- | --- | --- | --- | --- | --- | --- | --- | --- | --- | --- | --- |
| O=c1[nH]c(=O)n(CCCCCOc2ccc(Br)cc2)cc1Br | inactive | inactive | inactive | inactive | inactive | inactive | inactive | inactive | inactive | inactive | inactive | inactive | inactive | inactive | inactive | inactive | inactive | inactive | inactive | inactive | CC50 (HEL): > 100 µM; pEC50 (Human betaherpesvirus 5 [14]): 4.17; pEC50 (Human betaherpesvirus 5 [15]): 4.44; MCC [16]: > 100 µM |
| Cc1ccc(OCCCCCn2ccc(=O)[nH]c2=O)cc1 | inactive | inactive | inactive | inactive | inactive | inactive | inactive | inactive | inactive | inactive | inactive | inactive | inactive | inactive | inactive | inactive | inactive | inactive | inactive | inactive | CC50 (HEL): > 100 µM; pEC50 (Human betaherpesvirus 5 [14]): < 4.70; pEC50 (Human betaherpesvirus 5 [15]): < 4.70; MCC [16]: 100 µM |
| Cc1cccc(OCCCCCn2ccc(=O)[nH]c2=O)c1 | inactive | inactive | inactive | inactive | inactive | inactive | inactive | inactive | inactive | inactive | inactive | inactive | inactive | inactive | inactive | inactive | inactive | inactive | inactive | inactive | CC50 (HEL): > 100 µM; pEC50 (Human betaherpesvirus 5 [14]): 4.26; pEC50 (Human betaherpesvirus 5 [15]): 4.35; MCC [16]: > 100 µM |
| O=c1ccn(CCCCCOc2ccc(Br)cc2)c(=O)[nH]1 | inactive | inactive | inactive | inactive | inactive | inactive | inactive | inactive | inactive | inactive | inactive | inactive | inactive | inactive | inactive | inactive | inactive | inactive | inactive | inactive | CC50 (HEL): > 100 µM; pEC50 (Human betaherpesvirus 5 [14]): 4.92; pEC50 (Human betaherpesvirus 5 [15]): 5.03; MCC [16]: 100 µM |
| O=c1[nH]c(=O)n(CCCCCOc2ccc(Br)cc2)cc1I | inactive | inactive | inactive | inactive | inactive | inactive | inactive | inactive | inactive | inactive | inactive | inactive | inactive | inactive | inactive | inactive | inactive | inactive | inactive | inactive | CC50 (HEL): > 100 µM; pEC50 (Human betaherpesvirus 5 [14]): 4.70; pEC50 (Human betaherpesvirus 5 [15]): 4.89; MCC [16]: ≥ 100 µM |
| CCCOC(=O)c1ccc(OCCCCCn2ccc(=O)[nH]c2=O)cc1 | inactive | inactive | inactive | inactive | inactive | inactive | inactive | inactive | inactive | inactive | inactive | inactive | inactive | inactive | inactive | inactive | inactive | inactive | inactive | inactive | CC50 (HEL): > 100 µM; pEC50 (Human betaherpesvirus 5 [14]): 4.35; pEC50 (Human betaherpesvirus 5 [15]): 4.35; MCC [16]: ≥ 100 µM |
| N#Cc1ccc(OCCCCCn2ccc(=O)[nH]c2=O)cc1 | inactive | inactive | inactive | inactive | inactive | inactive | inactive | inactive | inactive | inactive | inactive | inactive | inactive | inactive | inactive | inactive | inactive | inactive | inactive | inactive | CC50 (HEL): 100 µM; pEC50 (Human betaherpesvirus 5 [14]): 5.26; pEC50 (Human betaherpesvirus 5 [15]): 5.05; MCC [16]: 100 µM |
| CC(C)c1ccc(OCCCCCn2ccc(=O)[nH]c2=O)cc1 | inactive | inactive | inactive | inactive | inactive | inactive | inactive | inactive | inactive | inactive | inactive | inactive | inactive | inactive | inactive | inactive | inactive | inactive | inactive | inactive | CC50 (HEL): > 100 µM; pEC50 (Human betaherpesvirus 5 [14]): 4.82; pEC50 (Human betaherpesvirus 5 [15]): 4.60; MCC [16]: 100 µM |
| Cc1cn(CCCCCOc2ccc(Br)cc2)c(=O)[nH]c1=O | inactive | inactive | inactive | inactive | inactive | inactive | inactive | inactive | inactive | inactive | inactive | inactive | inactive | inactive | inactive | inactive | inactive | inactive | inactive | inactive | CC50 (HEL): > 100 µM; pEC50 (Human betaherpesvirus 5 [14]): 5.05; pEC50 (Human betaherpesvirus 5 [15]): 5.05; MCC [16]: 100 µM |
| Nc1ccc(OCCCCCn2ccc(=O)[nH]c2=O)cc1 | inactive | inactive | inactive | inactive | inactive | inactive | inactive | inactive | inactive | inactive | inactive | inactive | inactive | inactive | inactive | inactive | inactive | inactive | inactive | inactive | CC50 (HEL): > 100 µM; pEC50 (Human betaherpesvirus 5 [14]): 4.26; pEC50 (Human betaherpesvirus 5 [15]): 4.26; MCC [16]: > 100 µM |
